# Measurements as given in ChEMBL document CHEMBL4834436, “Discovery of the S1P2 Antagonist GLPG2938 (1-[2-Ethoxy-6-(trifluoromethyl)-4-pyridyl]-3-[[5-methyl-6-[1-methyl-3-(trifluoromethyl)pyrazol-4-yl]pyridazin-3-yl]methyl]urea), a Preclinical Candidate for the Treatment of Idiopathic Pulmonary Fibrosis” (J Med Chem, 2021).
# The source made the active and inactive calls. The rule behind the calls is not given here.
# Assays:
# [1] = target: T1, Sphingosine 1-phosphate receptor 2 (Homo sapiens, UniProt O95136); test: Antagonist activity at human S1P2 receptor expressed in CHO cells assessed as EC80 S1P-induced calcium flux measured for 3 mins by fluorescence assay; format: functional, cell-based
# How it was run: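 Same dye-loaded, starved human S1P2-CHO cells; after agonist readout, 15 min at 37 °C, then stimulated with S1P at EC80, fluorescence read 3 min. Max/baseline ratio normalized to vehicle and S1P EC80. 10-point 1/3 dilutions from 20 μM final; IC50 derived; geometric mean of ≥2 runs.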
# [2] = target: T1, Sphingosine 1-phosphate receptor 2; test: Antagonist activity at recombinant human S1P2 receptor expressed in CHO cells assessed as EC80 S1P-induced activation incubated for 4 hrs in presence of [35S]GTPgammaS by Topcount reader; format: functional, cell-based
# How it was run: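 Membranes from stable lines overexpressing recombinant human S1P2, preincubated with PVT-WGA SPA beads, mixed with compound serial dilutions, [35S]GTPγS and S1P at EC80. Incubated 4 h at room temperature, centrifuged, scintillation counted. Antagonist mode; IC50 as geometric mean of ≥2 runs.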
# [3] = Intrinsic clearance unbound in mouse liver microsomes at 1 uM […] by LC-MS/MS analysis; format: ADME, Microsome
# [4] = target: T1, Sphingosine 1-phosphate receptor 2; test: Antagonist activity at recombinant human S1P2 receptor in HFL1 cells assessed as inhibition of EC80 S1P-induced IL8 release incubated for 16 to 24 hrs in absence of HSA by ELISA; format: functional, cell-based
# How it was run: (§1)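 HFL-1 lung fibroblasts seeded in 96- or 384-well plates, then medium replaced by starvation medium with 1% heat-inactivated FBS, ±1.95% HSA (2% HSA condition), 16–24 h. 10-point 1/3 dilutions, 30 μM top final, 1 h, then S1P at EC80 (without HSA: 1 μM 96-well or 0.5 μM 384-well; with HSA: 5 or 2 μM).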
# [5] = Intrinsic clearance unbound in human liver microsomes at 1 uM […] by LC-MS/MS analysis; format: ADME, Microsome
# [6] = target: T1, Sphingosine 1-phosphate receptor 2; test: Antagonist activity at recombinant human S1P2 receptor in HFL1 cells assessed as inhibition of EC80 S1P-induced IL8 release incubated for 16 to 24 hrs in presence of 2% HSA by ELISA; format: functional, cell-based; how it was run: as §1
# [7] = target: T1, Sphingosine 1-phosphate receptor 2; test: Agonist activity at human S1P2 receptor expressed in CHO cells assessed as calcium flux measured for 3 mins by fluorescence assay; format: functional, cell-based; settings: read-out: IC50 (the source's name)
# How it was run: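 CHO cells stably overexpressing human S1P2, seeded overnight at 37 °C/5% CO2, washed and starved 1 h in F-12 with 0.1% fatty-acid-free BSA, loaded with Fluo 8 dye with 5 mM probenecid. Compound added, fluorescence read 3 min; max/baseline ratio normalized to vehicle and S1P EC100. 10-point 1/3 dilutions from 23.3 μM final; EC50 derived; geometric mean of ≥2 runs.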
# [8] = target: T1, Sphingosine 1-phosphate receptor 2; test: Antagonist activity at recombinant human S1P2 receptor in HFL1 cells assessed as inhibition of EC80 S1P-induced IL8 release measured as unbound concentration incubated for 16 to 24 hrs in presence of 2% HSA by ELISA; format: functional, cell-based; settings: filed as antagonist, time 16-24 hrs
# How it was run: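 IL8 IC50 from the 2% HSA condition converted to free IC50 = IC50 × fu,medium, where fu,medium is estimated from human plasma protein binding fraction unbound and the serum percentage used in the assay.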
# [9] = test system: Mus musculus; test: Antifibrotic activity against intranasal bleomycin-induced C57BL/6 mouse lung fibrosis model assessed as reduction in Ashcroft score at 50 mg/kg, po twice daily for 14 days; format: functional, organism-based; settings: time 14.0 day
# How it was run: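 Male C57BL/6 mice (7–8 weeks on arrival, one week acclimation) given bleomycin intranasally; prophylactic oral dosing twice daily for 14 days. Lungs scored histologically by Matsuse-modified Ashcroft score; 14–15 mice per group; Mann–Whitney vs bleomycin/vehicle.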
# [10] = target: T1, Sphingosine 1-phosphate receptor 2; test: Displacement of radio labeled-SIP from human recombinant S1P2 receptor expressed in CHO cell membranes […] by radioligand based competition binding assay; set-up: species or system Membrane
# [11] = target: CYP3A4 (Homo sapiens, UniProt P08684); test: Inhibition of recombinant CYP3A4 (unknown origin) at 10 uM; format: ADME
# [12] = target: CYP2C19 (Homo sapiens, UniProt P33261); test: Inhibition of recombinant CYP2C19 (unknown origin) at 10 uM; format: ADME
# [13] = target: CYP2C9 (Homo sapiens, UniProt P11712); test: Inhibition of recombinant CYP2C9 (unknown origin) at 10 uM; format: ADME
# Chain of CYP2C9 (P11712 whole entry): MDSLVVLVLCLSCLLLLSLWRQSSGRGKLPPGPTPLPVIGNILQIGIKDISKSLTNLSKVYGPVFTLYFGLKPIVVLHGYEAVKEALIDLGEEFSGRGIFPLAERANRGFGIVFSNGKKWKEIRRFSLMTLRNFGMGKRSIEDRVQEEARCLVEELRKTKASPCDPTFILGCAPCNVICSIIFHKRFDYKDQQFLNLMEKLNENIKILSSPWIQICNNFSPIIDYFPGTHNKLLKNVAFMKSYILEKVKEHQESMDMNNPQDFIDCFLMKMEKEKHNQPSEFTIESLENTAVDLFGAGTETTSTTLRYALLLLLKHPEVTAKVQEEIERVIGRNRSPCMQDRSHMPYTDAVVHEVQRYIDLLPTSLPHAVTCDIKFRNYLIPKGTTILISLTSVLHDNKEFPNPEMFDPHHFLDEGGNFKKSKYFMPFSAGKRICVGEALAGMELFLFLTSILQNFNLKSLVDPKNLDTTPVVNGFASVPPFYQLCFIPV
# T1 sequence (O95136 whole entry): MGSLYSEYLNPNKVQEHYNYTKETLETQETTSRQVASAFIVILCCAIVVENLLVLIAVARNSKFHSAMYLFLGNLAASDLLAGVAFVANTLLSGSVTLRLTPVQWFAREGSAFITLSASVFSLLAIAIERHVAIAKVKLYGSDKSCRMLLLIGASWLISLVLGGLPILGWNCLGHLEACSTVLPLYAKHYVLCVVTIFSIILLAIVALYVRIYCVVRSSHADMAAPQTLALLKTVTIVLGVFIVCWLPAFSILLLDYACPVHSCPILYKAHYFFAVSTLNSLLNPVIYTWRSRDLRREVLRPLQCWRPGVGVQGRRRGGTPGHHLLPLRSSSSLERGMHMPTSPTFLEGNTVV
# Chain of CYP2C19 (P33261 whole entry): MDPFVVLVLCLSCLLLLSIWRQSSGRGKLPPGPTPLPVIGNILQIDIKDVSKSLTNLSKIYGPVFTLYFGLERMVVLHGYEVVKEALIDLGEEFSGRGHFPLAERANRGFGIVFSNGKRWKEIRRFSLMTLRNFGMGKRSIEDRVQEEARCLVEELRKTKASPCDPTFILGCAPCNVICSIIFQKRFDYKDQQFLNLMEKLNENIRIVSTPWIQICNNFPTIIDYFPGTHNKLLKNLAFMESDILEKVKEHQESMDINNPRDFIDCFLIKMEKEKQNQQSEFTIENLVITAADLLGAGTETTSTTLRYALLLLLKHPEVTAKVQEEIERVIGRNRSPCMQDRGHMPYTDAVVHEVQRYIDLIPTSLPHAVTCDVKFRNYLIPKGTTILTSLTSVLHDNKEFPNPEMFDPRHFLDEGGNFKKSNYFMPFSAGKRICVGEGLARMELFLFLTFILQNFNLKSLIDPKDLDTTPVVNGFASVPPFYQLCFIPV
# Chain of CYP3A4 (P08684 whole entry): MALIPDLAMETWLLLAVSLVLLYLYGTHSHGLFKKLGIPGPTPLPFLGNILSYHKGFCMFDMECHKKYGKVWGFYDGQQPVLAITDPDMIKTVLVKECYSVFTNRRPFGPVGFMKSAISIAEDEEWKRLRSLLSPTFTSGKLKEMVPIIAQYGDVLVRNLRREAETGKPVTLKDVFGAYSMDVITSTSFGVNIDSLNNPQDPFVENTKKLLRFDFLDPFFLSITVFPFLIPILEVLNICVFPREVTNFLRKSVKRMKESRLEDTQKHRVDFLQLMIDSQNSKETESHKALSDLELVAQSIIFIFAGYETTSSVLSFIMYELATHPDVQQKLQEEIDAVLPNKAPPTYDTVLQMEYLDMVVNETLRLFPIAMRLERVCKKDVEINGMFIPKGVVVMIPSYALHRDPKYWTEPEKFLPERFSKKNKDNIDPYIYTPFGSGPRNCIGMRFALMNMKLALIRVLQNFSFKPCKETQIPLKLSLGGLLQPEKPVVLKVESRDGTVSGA
SMILES,IC50 [1] [µM],IC50 [2] [µM],CL free [3] [mL/min/kg],IC50 [4] [nM],CL free [5] [mL/min/kg],EC50 [7] [µM],also measured
CCOc1nc(Cl)cc2nc(NCc3cc(C)c(-c4cn(C)nc4C)cn3)[nH]c12,0.033,2.25,1370,2.25,–,–,–
CCOc1cc(NC(=O)NCc2cc(C)c(-c3cn(C)nc3C)cn2)cc(Cl)n1,0.04,0.32,700,0.032,–,4.7,–
CCOc1cc(NC(=O)NCc2cc(C)c(Nc3cn(C)nc3C)cn2)cc(C(F)(F)F)n1,0.012,55,867,55,267,–,–
Cc1cc(NNC(=O)Nc2cc(Cl)nc(Cl)c2)nc(C(=O)NC2CC2)c1,4.5,–,–,–,–,> 23,–
Cc1cc(CNC(=O)c2cc3c(Cl)cc(Cl)cc3[nH]2)ncc1-c1cn(C)nc1C,0.11,0.61,> 783,0.61,–,–,–
Cc1ccc(=O)n(-c2ccccc2)c1,–,–,–,–,–,–,Activity [9]: Active
Cc1cc(NNC(=O)Nc2cc(Cl)nc(Cl)c2)ncc1N(C)C,3.6,5.3,–,–,–,> 23,–
Cc1cc(NNC(=O)Nc2cc(Cl)nc(Cl)c2)ncc1-c1cnn(C)c1,2.6,3.4,–,–,–,> 23,IC50 [10]: 1.2 µM
Cc1cc(CNC(=O)Nc2cc(Cl)cc(Cl)c2)ncc1-c1cn(C)nc1C,0.16,0.3,2650,0.3,–,–,–
CCOc1nc(C#N)cc(NC(=O)NCc2cc(C)c(-c3cn(C)nc3C(F)(F)F)nn2)c1C,7.1,24,< 163,24,< 35,–,fIC50 [8]: 0.19 nM; IC50 [6]: 0.017 µM
Cc1cc(NNC(=O)Nc2cc(Cl)nc(Cl)c2)nc(C(=O)N(C)C)c1,> 19,–,–,–,–,> 23,–
CCOc1cc(NC(=O)NCc2cc(C)c(-c3cn(C)nc3C(F)(F)F)cn2)cc(Cl)n1,0.011,22,450,22,150,–,inhibition at 10 µM [11]: 83%; inhibition at 10 µM [12]: 100%; inhibition at 10 µM [13]: 83%
Cc1cc(CNC(=O)Cc2ccc(Cl)c(Cl)c2)ncc1-c1cn(C)nc1C,> 19,–,3770,–,–,–,IC50 ([2]; cho): Not Active
Cc1cc(CNC(=O)Nc2cc(C(F)(F)F)nc(OCCO)c2C)nnc1-c1cn(C)nc1C(F)(F)F,84,169,91.7,160,–,–,fIC50 [8]: 5.4 nM; IC50 [6]: 0.256 µM
Cc1cc(CNC(=O)Nc2cc(OCCO)nc(C(F)(F)F)c2)nnc1-c1cn(C)nc1C(F)(F)F,348,704,102,704,< 23.3,–,fIC50 [8]: 87 nM; IC50 [6]: 0.81 µM

# The next lines start with results.
IC50 [1] [µM],IC50 [2] [µM],CL free [3] [mL/min/kg],IC50 [4] [nM],CL free [5] [mL/min/kg],EC50 [7] [µM],SMILES,also measured
412,640,317,640,< 23.3,–,COCCOc1cc(NC(=O)NCc2cc(C)c(-c3cn(C)nc3C(F)(F)F)nn2)cc(Cl)n1,IC50 [6]: 3.22 µM
11,35,< 105,35,< 28.3,–,CCOc1cc(NC(=O)NCc2cc(C)c(-c3cn(C)nc3C(F)(F)F)nn2)cc(C#N)n1,fIC50 [8]: 3 nM; IC50 [6]: 0.067 µM
8.8,15,< 533,15,< 127,–,CCOc1nc(Cl)cc(NC(=O)NCc2cc(C)c(-c3cn(C)nc3C(F)(F)F)nn2)c1C,fIC50 [8]: 0.16 nM; IC50 [6]: 0.032 µM
> 6.6,–,–,–,–,> 23,Cc1cc(C#N)nc(NNC(=O)Nc2cc(Cl)nc(Cl)c2)c1,–
54,242,< 58.3,242,< 15,–,CCOc1cc(NC(=O)NCc2cc(C)c(-c3cn(C)nc3C(F)(F)F)nn2)cc(C)n1,fIC50 [8]: 15 nM; IC50 [6]: 0.194 µM
8.7,26,250,26,< 25,–,CCOc1nc(C)cc(NC(=O)NCc2cc(C)c(-c3cn(C)nc3C(F)(F)F)nn2)c1Cl,fIC50 [8]: 0.55 nM; IC50 [6]: 0.049 µM
> 20,–,–,–,–,> 23,Cc1cc(NNC(=O)Nc2cc(Cl)nc(Cl)c2)nc(C(=O)N(C)C2CC2)c1,–
0.3,0.77,200,0.77,–,–,Cc1cc(CNC(=O)Nc2cc(Cl)nc(Cl)c2)ncc1-c1cn(C)nc1C,–
> 20,> 20000,2270,> 20000,–,–,CCOc1nc(C)cc(NC(=O)NCc2cc(C)c(-c3cn(C)nc3C(F)(F)F)nn2)c1C#N,IC50 [6]: > 30 µM
0.009,0.43,2580,0.43,–,–,Cc1cc(CNc2nc3cc(Cl)c(Cl)cc3[nH]2)ncc1-c1cn(C)nc1C,–
0.76,2.1,–,–,–,> 23,CCOC(=O)c1cc(C)cc(NNC(=O)Nc2cc(Cl)nc(Cl)c2)n1,IC50 [10]: 0.3 µM
> 19,> 100,85,> 100,–,–,Cc1cc(CNC(=O)c2cc(Cl)nc(Cl)c2)ncc1-c1cn(C)nc1C,–
> 1.4,0.8,–,–,–,> 23,Cc1cc(NNC(=O)Nc2cc(Cl)nc(Cl)c2)ncc1-c1cn(C)nc1C,IC50 [10]: 0.19 µM
4,9.3,–,–,–,> 23,Cc1cc(NNC(=O)Nc2cc(Cl)nc(Cl)c2)ncc1-c1ccn(C)n1,–
> 2.1,3.1,–,–,–,> 23,Cc1cc(NNC(=O)Nc2cc(Cl)nc(Cl)c2)nc(-c2cnn(C)c2)c1,–
2140,> 10000,< 90,> 10000,23.3,–,Cc1cc(CNC(=O)Nc2cc(OCCN(C)C)nc(C(F)(F)F)c2)nnc1-c1cn(C)nc1C(F)(F)F,–
7.2,36,< 167,36,< 50,–,Cc1cc(CNC(=O)Nc2cc(Cl)nc(OCC(F)F)c2)nnc1-c1cn(C)nc1C(F)(F)F,fIC50 [8]: 1.3 nM; IC50 [6]: 0.071 µM
0.016,105,500,105,125,–,CCOc1cc(NC(=O)NCc2cc(C)c(N3CC(C)OC(C)C3)cn2)cc(Cl)n1 (stereo not given),–
6,7,–,–,–,> 23,Cc1cc(NNC(=O)Nc2cc(Cl)nc(Cl)c2)ncc1C#N,–
> 6.6,31,–,–,–,> 23,Cc1cc(CO)nc(NNC(=O)Nc2cc(Cl)nc(Cl)c2)c1,–
1.3,6.2,–,–,–,> 23,Cc1cc(NNC(=O)Nc2cc(Cl)nc(Cl)c2)nc(-c2ccc(F)cc2)c1,–
0.89,1.3,633,1.3,–,–,Cc1cc(CNC(=O)c2cc3c(Cl)nc(Cl)cc3[nH]2)ncc1-c1cn(C)nc1C,–
> 6.61,> 11000,< 76.7,> 11000,31.7,–,Cc1cc(CNC(=O)Nc2cc(OCC(O)CO)nc(C(F)(F)F)c2)nnc1-c1cn(C)nc1C(F)(F)F (stereo not given),IC50 [6]: > 10 µM
